Consider one compound from ChEMBL document CHEMBL2390952, “Novel triazolo-pyrrolopyridines as inhibitors of Janus kinase 1” (Bioorg Med Chem Lett, 2013).

Data set [1] can be described thus: Apparent permeability from apical to basolateral side in MDCK cells. Type of data set: ADME, cell-based, Canis lupus familiaris. The following applies: dog. Put shortly:
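MDCK cells grown in transwell culture. Apparent permeability measured in the apical-to-basolateral direction and reported as the arithmetic mean of at least two separate determinations.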

The target of data set [2] is T1, Tyrosine-protein kinase JAK3 (Homo sapiens, UniProt P52333).
T1 sequence (P52333 whole entry): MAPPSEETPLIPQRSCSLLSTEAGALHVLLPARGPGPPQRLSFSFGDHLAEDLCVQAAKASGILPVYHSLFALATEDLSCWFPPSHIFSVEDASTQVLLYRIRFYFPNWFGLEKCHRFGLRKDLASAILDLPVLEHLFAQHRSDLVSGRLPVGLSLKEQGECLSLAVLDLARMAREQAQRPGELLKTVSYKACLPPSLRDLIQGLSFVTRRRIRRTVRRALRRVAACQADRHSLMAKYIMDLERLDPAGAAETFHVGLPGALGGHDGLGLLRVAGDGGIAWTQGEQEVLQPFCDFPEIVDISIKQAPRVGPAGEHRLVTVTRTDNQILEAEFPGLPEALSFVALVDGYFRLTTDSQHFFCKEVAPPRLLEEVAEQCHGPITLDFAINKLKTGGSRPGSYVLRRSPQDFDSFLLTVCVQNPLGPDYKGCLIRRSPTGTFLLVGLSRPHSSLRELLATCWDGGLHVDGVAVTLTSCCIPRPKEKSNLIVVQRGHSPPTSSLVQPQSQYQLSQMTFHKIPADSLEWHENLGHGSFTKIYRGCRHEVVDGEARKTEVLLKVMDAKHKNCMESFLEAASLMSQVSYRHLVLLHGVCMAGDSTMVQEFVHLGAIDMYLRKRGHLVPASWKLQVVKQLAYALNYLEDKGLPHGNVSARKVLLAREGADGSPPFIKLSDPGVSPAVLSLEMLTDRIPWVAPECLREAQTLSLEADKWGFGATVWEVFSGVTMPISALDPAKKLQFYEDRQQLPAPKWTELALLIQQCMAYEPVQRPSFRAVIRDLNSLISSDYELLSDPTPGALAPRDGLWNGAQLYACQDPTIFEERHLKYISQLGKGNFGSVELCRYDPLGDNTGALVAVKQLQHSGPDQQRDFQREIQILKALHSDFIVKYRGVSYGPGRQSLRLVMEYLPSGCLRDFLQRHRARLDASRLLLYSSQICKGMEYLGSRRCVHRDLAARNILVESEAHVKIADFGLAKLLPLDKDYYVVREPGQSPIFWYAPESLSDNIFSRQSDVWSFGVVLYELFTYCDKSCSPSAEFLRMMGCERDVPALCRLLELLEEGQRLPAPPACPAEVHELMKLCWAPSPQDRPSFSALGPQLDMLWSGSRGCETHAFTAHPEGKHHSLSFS
The data set is described as follows: Inhibition of JAK3 (unknown origin).

The nature of data set [3]: AUC in Sprague-Dawley rat at 5 mg/kg, po. Type of data set: ADME, organism-based. Set-up: dose 5 mg/kg, route oral. The note with it: plasma. In outline:
(§1)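 Rat pharmacokinetics given as mean profiles from three animals. Values normalized to 1 mg/kg iv and 5 mg/kg po. Clearance is plasma clearance after iv dosing.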

A short description of data set [4]: Lipophilicity, log D of the compound at pH 7.2. It is filed as physicochemical. The following applies: buffer. In outline:
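Log D determined experimentally at pH 7.2.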

Data set [5] can be described thus: Cmax in Sprague-Dawley rat at 5 mg/kg, po. Type of data set: ADME, organism-based. Set-up: dose 5 mg/kg, route oral. The note with it: in vivo. Put shortly:
as §1

Data set [6] can be described thus: Oral bioavailability in Sprague-Dawley rat at 5 mg/kg. Type of data set: ADME, organism-based. The note with it: in vivo. In outline: as §1
Data set [7] can be described thus: Clearance in Sprague-Dawley rat at 1 mg/kg, iv. More on the design: dose 1 mg/kg, route intravenous. It is filed as ADME, organism-based. The note with it: in vivo. In outline:
as §1

Data set [8] is described as follows: Half life in human liver microsomes. Type of data set: ADME, Microsome. In outline:
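Half-life measured by incubation with in vitro preparations of human liver microsomes.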
On the technique in general: Liver microsomes are vesicles of endoplasmic reticulum, rich in cytochrome P450 enzymes.

In data set [9] the target is T2, Serine/threonine-protein kinase D1 (Homo sapiens) (UniProt Q15139).
T2 sequence (whole entry): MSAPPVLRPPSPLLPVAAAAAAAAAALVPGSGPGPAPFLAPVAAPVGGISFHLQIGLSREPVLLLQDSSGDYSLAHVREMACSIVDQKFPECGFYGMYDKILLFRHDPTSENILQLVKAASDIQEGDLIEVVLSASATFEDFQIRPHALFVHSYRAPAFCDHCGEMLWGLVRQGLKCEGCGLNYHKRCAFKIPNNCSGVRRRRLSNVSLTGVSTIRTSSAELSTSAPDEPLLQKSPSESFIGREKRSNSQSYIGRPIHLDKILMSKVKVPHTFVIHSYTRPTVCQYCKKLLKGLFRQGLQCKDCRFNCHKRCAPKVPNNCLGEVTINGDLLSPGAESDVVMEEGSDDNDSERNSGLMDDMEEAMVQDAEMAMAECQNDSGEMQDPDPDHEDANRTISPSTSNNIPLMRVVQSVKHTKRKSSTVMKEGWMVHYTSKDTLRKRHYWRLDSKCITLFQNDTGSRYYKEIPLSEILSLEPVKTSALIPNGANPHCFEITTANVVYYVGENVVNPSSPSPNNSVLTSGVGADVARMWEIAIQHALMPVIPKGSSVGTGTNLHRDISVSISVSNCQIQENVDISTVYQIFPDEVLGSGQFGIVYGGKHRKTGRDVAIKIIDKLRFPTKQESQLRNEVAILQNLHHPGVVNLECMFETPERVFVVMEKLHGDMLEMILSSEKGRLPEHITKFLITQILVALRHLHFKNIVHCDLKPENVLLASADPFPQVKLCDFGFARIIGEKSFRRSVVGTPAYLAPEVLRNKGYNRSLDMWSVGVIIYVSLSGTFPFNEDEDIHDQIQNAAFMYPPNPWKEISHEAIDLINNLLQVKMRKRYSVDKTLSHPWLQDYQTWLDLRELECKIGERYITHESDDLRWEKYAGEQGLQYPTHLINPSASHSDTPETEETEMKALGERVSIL
Briefly: Inhibition of protein kinase D1 (unknown origin) relative to control. The note with it: concentration not given here. In outline: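 Kinase selectivity panel of 50 non-JAK kinases. […] Percent inhibition scored, and enzymes inhibited by more than 40% were counted.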

A word on the Papp A→B: it is how fast a substance crosses the layer from the apical side. A word on the Ki: it is the dissociation constant of the complex between target and ligand, obtained from inhibition or displacement. Broadly, the AUC is concentration integrated over time. By logD is commonly meant lipophilicity at a set pH, counting ionised and neutral species. Higher therefore signals a more lipophilic compound. Broadly, the Cmax is the peak of the concentration-time curve. For orientation: bioavailability means dose-corrected exposure relative to a reference, in per cent. Higher therefore signals good availability. As usually defined, the clearance is the rate of elimination divided by the concentration. A lower clearance goes with inefficient removal. Broadly, the half-life is how long it takes for the measured level to halve. Read a high half-life as slow decline. In general, inhibition refers to the share of the control response that was lost under treatment. For `N#CCCN[C@H]1CC[C@H](n2nnc3cnc4[nH]ccc4c32)CC1`, in data set [1], the Papp A→B was determined as 72 nm/s. In addition, in data set [2], the affinity, expressed as Ki, was 0.122 µM. In addition, the AUC in data set [3] is 1400 nM·h. In addition, the log distribution coefficient (logD) in data set [4] was found to be 1.05. Further, in data set [5], the highest level (Cmax) was 0.9 µM. The compound further returned a bioavailability in data set [6] of 44%. The clearance in data set [7] amounted to 5.28 L/h/kg. This compound gave a half-life in data set [8] of 2.3 h. In data set [9], this compound gave an inhibition of 44%.
